Assay results: ChEMBL document CHEMBL3580565, “Synthesis and Biological Evaluation of Cyclopentaquinoline Derivatives as Nonsteroidal Glucocorticoid Receptor Antagonists” (J Med Chem, 2015)

What was measured:
[1] = Unbound brain to plasma concentration ratio in Sprague-Dawley rat at 30 mg/kg, po measured at 1 hr by LC/MS/MS analysis; assay type: ADME, organism-based; conditions: brain and plasma, read-out: K(p,uu,brain)
Summary of the method: (§1)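 Male SD rats given 30 mg/kg orally (n = 3 per time point), killed at 1 and 3 h. Heparinized blood collected for plasma; brain rinsed in saline, weighed, homogenized in five volumes (w/v) saline. Plasma and brain levels by LC/MS/MS. Kp,uu,brain is the ratio of unbound brain to unbound plasma concentration.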

[2] = AUC (0 to infinity) in Sprague-Dawley rat at 1 mg/kg, iv by LC/MS/MS analysis; assay type: ADME, organism-based; set-up: dose 1 mg/kg, route intravenous, time infinity; conditions: in vivo
Summary of the method: (§2)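 Single intravenous dose to male Sprague–Dawley rats (n = 4). Jugular vein blood drawn at 0.05, 0.25, 0.5, 1, 2, 4, 8 and 24 h, heparin anticoagulant, plasma separated by centrifugation. Plasma drug level measured by LC/MS/MS.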

[3] = Half life in Sprague-Dawley rat at 10 mg/kg, po by LC/MS/MS analysis; assay type: ADME, organism-based; conditions: in vivo
Summary of the method: (§3)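 Male Sprague–Dawley rats dosed orally (n = 4). Jugular vein blood sampled at 0.25, 0.5, 1, 2, 4, 6 and 24 h into heparin, plasma obtained by centrifugation. Concentrations determined by LC/MS/MS.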

[4] = AUC (0 to t) in Sprague-Dawley rat at 10 mg/kg, po by LC/MS/MS analysis; assay type: ADME, organism-based; conditions: in vivo; summary of the method: as §3
[5] = Tmax in Sprague-Dawley rat at 10 mg/kg, po by LC/MS/MS analysis; assay type: ADME, organism-based; conditions: in vivo; summary of the method: as §3
Androgen receptor = molecular target: T1, Androgen receptor (Homo sapiens, UniProt P10275); assay: Displacement of [3H]methyltrienolone from cytosolic fraction of androgen receptor in human […] cells after 24 hrs by scintillation counting analysis; assay type: cell-based
T1 sequence (P10275 whole entry): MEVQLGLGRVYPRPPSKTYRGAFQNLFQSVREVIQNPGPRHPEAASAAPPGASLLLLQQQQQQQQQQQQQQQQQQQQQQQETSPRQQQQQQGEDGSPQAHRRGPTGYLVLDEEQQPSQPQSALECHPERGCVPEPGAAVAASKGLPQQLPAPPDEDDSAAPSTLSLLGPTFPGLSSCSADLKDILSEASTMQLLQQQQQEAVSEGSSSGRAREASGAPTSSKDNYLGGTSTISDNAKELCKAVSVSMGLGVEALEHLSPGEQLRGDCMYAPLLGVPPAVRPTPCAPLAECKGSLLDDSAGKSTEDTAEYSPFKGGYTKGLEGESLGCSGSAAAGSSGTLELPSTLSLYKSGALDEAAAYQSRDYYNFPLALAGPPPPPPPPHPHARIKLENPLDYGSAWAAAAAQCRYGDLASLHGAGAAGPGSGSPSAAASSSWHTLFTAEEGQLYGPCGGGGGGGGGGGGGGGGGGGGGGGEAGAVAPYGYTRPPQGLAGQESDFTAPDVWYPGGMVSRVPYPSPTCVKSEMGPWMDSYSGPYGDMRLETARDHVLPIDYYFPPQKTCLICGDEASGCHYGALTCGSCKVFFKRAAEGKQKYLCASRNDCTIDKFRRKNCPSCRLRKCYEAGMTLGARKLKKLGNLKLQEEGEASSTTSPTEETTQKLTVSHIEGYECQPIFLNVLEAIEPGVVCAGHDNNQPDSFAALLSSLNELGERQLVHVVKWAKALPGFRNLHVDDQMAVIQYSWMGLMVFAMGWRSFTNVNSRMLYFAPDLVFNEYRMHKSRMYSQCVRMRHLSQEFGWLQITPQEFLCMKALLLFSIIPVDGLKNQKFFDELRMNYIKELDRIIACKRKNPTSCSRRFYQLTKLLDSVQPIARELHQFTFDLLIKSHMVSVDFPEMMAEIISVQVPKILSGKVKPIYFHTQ
Summary of the method: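 Assay run at Cerep. Binding of [³H]methyltrienolone to cytosolic androgen receptor from LNCaP cells.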

[6] = molecular target: T2, Mineralocorticoid receptor (Homo sapiens, UniProt P08235); assay: Displacement of [3H]-aldosterone from cytosolic fraction of human recombinant mineralocorticoid receptor by scintillation counting analysis
T2 sequence (P08235 whole entry): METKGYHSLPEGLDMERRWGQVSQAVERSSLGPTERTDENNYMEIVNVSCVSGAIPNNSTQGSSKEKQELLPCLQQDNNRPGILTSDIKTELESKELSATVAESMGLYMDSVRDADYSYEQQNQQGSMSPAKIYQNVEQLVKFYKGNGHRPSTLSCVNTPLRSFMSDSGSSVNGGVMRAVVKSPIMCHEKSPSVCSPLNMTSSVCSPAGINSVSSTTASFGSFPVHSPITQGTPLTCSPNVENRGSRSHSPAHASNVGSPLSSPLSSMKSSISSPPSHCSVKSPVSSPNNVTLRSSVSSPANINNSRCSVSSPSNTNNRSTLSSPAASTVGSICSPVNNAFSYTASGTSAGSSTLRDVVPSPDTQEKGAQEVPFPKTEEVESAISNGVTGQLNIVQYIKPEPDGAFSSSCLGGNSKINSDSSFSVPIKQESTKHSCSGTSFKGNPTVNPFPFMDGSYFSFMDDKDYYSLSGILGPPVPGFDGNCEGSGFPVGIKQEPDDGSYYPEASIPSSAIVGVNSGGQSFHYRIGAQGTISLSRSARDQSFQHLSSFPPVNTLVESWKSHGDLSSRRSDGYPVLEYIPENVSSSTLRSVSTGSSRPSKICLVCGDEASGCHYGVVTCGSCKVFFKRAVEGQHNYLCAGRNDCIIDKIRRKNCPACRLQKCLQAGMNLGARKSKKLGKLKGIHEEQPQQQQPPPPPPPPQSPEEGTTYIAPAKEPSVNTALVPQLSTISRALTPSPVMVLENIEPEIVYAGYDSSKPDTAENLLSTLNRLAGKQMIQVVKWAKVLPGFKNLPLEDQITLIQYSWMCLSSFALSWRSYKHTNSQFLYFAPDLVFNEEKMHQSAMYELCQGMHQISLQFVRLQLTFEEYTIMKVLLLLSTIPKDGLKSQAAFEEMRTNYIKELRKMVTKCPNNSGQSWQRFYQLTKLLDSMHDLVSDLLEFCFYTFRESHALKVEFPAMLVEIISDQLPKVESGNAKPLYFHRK

Rattus norvegicus [7] = assay: Antidepressant-like activity in Wistar rat assessed as decrease in immobility time at 10 mg/kg, po administered at 1, 5, 23.5 hrs prior to testing measured for 5 mins by forced swimming test relative to vehicle-treated control; assay type: functional; set-up: scale not given: the % may be the effect or the level left
Estrogen receptor = Estrogen receptor (Homo sapiens, UniProt P03372); assay: Displacement of fluormone ES2 from human recombinant estrogen receptor-alpha expressed in insect Sf9 cells after 120 mins by fluorescence polarization assay
Summary of the method: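 Assay run at Cerep. Fluorescence polarization with Fluormone ES2 tracer, using recombinant human ERα expressed in Sf9 cells and ERβ expressed in Hi5 cells.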

[8] = Total clearance in Sprague-Dawley rat at 1 mg/kg, iv by LC/MS/MS analysis; assay type: ADME, organism-based; conditions: in vivo; summary of the method: as §2
Rattus norvegicus [9] = assay: Antidepressant-like activity in Wistar rat assessed as immobility time at 10 mg/kg, po administered at 1, 5, 23.5 hrs prior to testing measured for 5 mins by forced swimming test (reference value: 211.3 to 232.2 secs); assay type: functional
Plasma = assay: Unbound plasma concentration in Sprague-Dawley rat at 30 mg/kg, po measured at 1 hr by LC/MS/MS analysis; assay type: ADME, organism-based; conditions: in vivo; summary of the method: as §1

Chain of Estrogen receptor (P03372 whole entry, looked up): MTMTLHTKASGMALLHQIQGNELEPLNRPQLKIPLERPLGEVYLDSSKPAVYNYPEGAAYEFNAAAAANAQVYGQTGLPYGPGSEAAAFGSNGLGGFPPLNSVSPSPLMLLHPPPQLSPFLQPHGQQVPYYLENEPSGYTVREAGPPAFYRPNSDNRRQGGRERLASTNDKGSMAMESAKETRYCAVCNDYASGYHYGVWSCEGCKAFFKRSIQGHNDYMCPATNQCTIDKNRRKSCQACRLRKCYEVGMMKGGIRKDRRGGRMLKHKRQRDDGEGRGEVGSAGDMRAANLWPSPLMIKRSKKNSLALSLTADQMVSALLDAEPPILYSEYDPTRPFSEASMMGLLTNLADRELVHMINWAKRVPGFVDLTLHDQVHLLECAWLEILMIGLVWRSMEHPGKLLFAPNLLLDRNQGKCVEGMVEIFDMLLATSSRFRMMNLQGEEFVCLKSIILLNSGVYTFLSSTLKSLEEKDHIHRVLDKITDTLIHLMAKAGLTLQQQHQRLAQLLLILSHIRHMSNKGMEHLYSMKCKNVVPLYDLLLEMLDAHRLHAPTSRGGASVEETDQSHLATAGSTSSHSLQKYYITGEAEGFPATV

## Cc1noc(C)c1-c1cc2c(c3c1CCC3)NC(C)(C)C(=O)C2(C)C
[1]
  Kp uu at 1 h: 1.8
[2]
  AUC(0-inf): 460 ng·h/mL
[3]
  half-life: 4.6 h
[4]
  AUC(0-t): 2420 ng·h/mL
[5]
  Tmax: 3.5 h
Androgen receptor
  Ki: > 2300 nM
[6]
  Ki: > 3000 nM
Rattus norvegicus [7]
  Activity: 89.1%
Estrogen receptor
  Ki: > 2300 nM
[8]
  clearance: 37.1 mL/min/kg
Rattus norvegicus [9]
  Time: 206.8 s
Plasma
  Cp(f): 14.1 nM
